Test system: HeLa
Assay: Antiproliferative activity against human HeLa cells assessed as inhibition of cell growth incubated for 24 hrs by MTT assay
Format: functional, cell-based
How it was run: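 Cells kept in DMEM with 10% FBS and 1% antibiotic-antimycotic at 37 °C and 5% CO2. Seeded at 8 × 10^3 cells per 100 μL and left 24 h, then exposed 24 h to 5, 10, 20, 50 or 100 μM. MTT at 0.5 mg/mL in HBSS was added for 2–4 h at 37 °C in the dark. Formazan was dissolved in DMSO, A570 was read, and IC50 was derived.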

Question: With C[C@@H](C[C@@H](O)[C@H](O)C(C)(C)O)[C@@H]1CC[C@]2(C)C3=CC[C@H]4C(C)(C)[C@H](O)CC[C@]4(C)[C@H]3CC[C@@]12C as the compound, how does the IC50 read?
Answer: > 100 µM
